From PubChem
Shown are actives, neighbours in structure and some others; about 1% of the full set was active somewhere.
ERp5 inh: inhibitors of ERp5-driven insulin aggregation, primary screen, biochemical, turbidity, absorbance 650 nm, single point; Protein disulfide-isomerase A6 (Homo sapiens), Q15084; 90 min; inhibition, % at 9.99 µM; 350,000 compounds, 0.05% hits;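 active means mean replicate inhibition above about 25%, with every replicate also reaching it, limit read from the data, passing the limit was not always enough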
Target sequence (Q15084 whole entry, looked up): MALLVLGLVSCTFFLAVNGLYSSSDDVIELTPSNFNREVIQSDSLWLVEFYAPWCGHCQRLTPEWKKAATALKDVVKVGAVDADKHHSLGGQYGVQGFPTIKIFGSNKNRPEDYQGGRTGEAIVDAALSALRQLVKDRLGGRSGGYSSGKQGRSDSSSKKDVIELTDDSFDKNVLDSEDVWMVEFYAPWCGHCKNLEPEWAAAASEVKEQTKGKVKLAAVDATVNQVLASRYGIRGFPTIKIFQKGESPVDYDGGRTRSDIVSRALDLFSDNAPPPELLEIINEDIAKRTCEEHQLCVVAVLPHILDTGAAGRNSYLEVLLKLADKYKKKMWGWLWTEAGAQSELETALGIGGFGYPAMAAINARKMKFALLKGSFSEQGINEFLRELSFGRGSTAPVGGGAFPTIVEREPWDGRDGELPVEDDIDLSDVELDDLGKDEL
IMP-1 inhibitor: IMP-1 metallo-beta-lactamase inhibitors, primary screen, biochemical, epi-absorbance readout, Pseudomonas aeruginosa enzyme; 290,000 compounds, 0.45% hits; purified IMP-1, nitrocefin hydrolysis, epi-absorbance fluorescence; inhibition, % at 5.6 µM; metallo-beta-lactamase IMP-1 (Pseudomonas aeruginosa);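 active means inhibition above the mean plus 3 SD of all compounds in the same screening run, cut at about 4.5% in these data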
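System: Purified recombinant IMP-1 metallo-beta-lactamase enzyme | Measured by: Fluorescence quenching readout, ex 480/em 530 nm | Replication: Singlicate | Incubation: 15 min preincubation plus 25 min reaction at 25 °C | Evaluation: Percent inhibition from optical density relative to buffer-blank wells | Benchmarks: DMSO with and without IMP-1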
PglD inh: C. jejuni PglD acetyltransferase inhibitors, primary screen, biochemical, DTNB colorimetric, single point; UDP-N-acetylbacillosamine N-acetyltransferase PglD (Campylobacter jejuni); purified PglD enzyme, DTNB colorimetric CoA detection; inhibition, % at 12.5 µM; 360,000 compounds, 0.098% hits; AID 602405, 2012; in the data active means inhibition above about 16%, passing the limit was not always enough
PDI inh: inhibitors of human PDI, primary screen, biochemical, turbidity, single point, plate reader. Protein disulfide-isomerase (Homo sapiens), P07237. AID 588391, 2011. inhibition, % at 10 µM. PDI insulin aggregation turbidity, A650, 90 min. 350,000 compounds, 0.052% hits;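 active means mean inhibition across replicates of 30% or more, whatever share of single replicates reach that level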
VIM-2 inh: VIM-2 metallo-beta-lactamase inhibitors, primary screen, biochemical, epi-absorbance readout, Pseudomonas aeruginosa enzyme | purified VIM-2, nitrocefin hydrolysis, epi-absorbance fluorescence | inhibition, % at 5.6 µM | 290,000 compounds, 0.89% hits;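 active means inhibition above the mean of all tested compounds plus 3 SD, cutoff set per screening run, cut at about 7.5% in these data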;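 further: red hydrolysis product quenches plate fluorescence so inhibitors raise well fluorescence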
PvdQ inh: P. aeruginosa PvdQ acylase inhibitors, primary screen, biochemical, fluorescence, plate reader and imaging, single point | 340,000 compounds, 0.063% hits | AID 488965, 2010 | purified PvdQ acylase | inhibition, % at 10 µM; in the data active means inhibition above about 30%, passing the limit was not always enough
Hits are given with their value; 0 = inactive; - = no result shown.

SMILES	ERp5 inh	IMP-1 inhibitor	PglD inh	PDI inh	VIM-2 inh	PvdQ inh
CC(Sc1nnc(-c2ccccc2F)n1C)C(=O)NC1CCCCC1 (stereo unspecified)	0	-	0	0	-	30
CC(C)C1OC2c3cccc4cccc(c34)C2N1c1ccccc1 (stereo unspecified)	-	4.6	0	0	0	0
COc1ccc(/C=C/c2nc(S(=O)(=O)c3ccccc3)c(NCCCN(C)C)o2)cc1OC	0	0	0	0	8.8	0
C[C@@H]1CN([C@H](C)CO)C(=O)c2cc(C#Cc3ccccn3)cnc2O[C@@H]1CN(C)C(=O)c1ccccn1	0	-	0	-	-	-
Cc1cccn2c(=O)c3cc(C(=O)N4CCOCC4)n(C)c3nc12	0	0	0	0	8.2	0
CCC(=O)c1ccc(OC(=O)c2cccs2)cc1	-	0	0	0	0	41
Cc1c(O)ccc2c(CN3CCN(CCO)CC3)cc(=O)oc12	-	0	-	53	0	0
CO[C@@H]1CN(C)C(=O)c2cc(NS(=O)(=O)c3ccc(F)cc3)ccc2OC[C@H](C)NC[C@@H]1C	0	-	0	-	-	-
COC(=O)c1ccc(/C=C(\C#N)c2ccccn2)cc1	0	0	0	0	0	71
COc1ccc(-c2c(C#N)c(N)nc3c2c(=O)n(C)c(=O)n3C)cc1	-	0	0	0	0	0
Cc1ccc(C)c(S(=O)(=O)NC2CCSC2=O)c1 (stereo unspecified)	0	-	0	0	-	79
CCOC(=O)c1csc(-c2ccc([N+](=O)[O-])cc2)n1	0	0	-	0	0	0
O=C(Nc1ccc(F)cc1)N[C@H]1CC[C@@H](CCNS(=O)(=O)c2cccc(Cl)c2)O[C@H]1CO	0	-	0	-	-	-
C[C@H](O)C#Cc1ccc2c(c1)O[C@@H](CN(C)Cc1cncnc1)[C@H](C)CN([C@@H](C)CO)S2(=O)=O	-	-	0	-	-	-
CCCNC(=O)c1ccc(-c2nn(C)c(=O)c3ccccc23)cc1	0	0	0	0	0	0
Cc1cc(C(F)(F)F)c2c(=O)[nH]c(=O)n(Cc3ccccc3)c2n1	-	7.3	0	0	0	0
Cc1cc(C)nc(SCc2ccc([N+](=O)[O-])cc2)n1	0	0	-	0	0	0
O=c1[nH]c2c(s1)C(c1ccc(O)cc1)C1C3CCC(C3)C1S2 (stereo unspecified)	0	0	0	0	0	0
COc1ccccc1NC(=O)COc1ccc(-c2nn(C)c(=O)c3ccccc23)cc1	0	0	0	0	0	0
O=C(/C=C/c1ccoc1)c1ccccc1O	-	0	0	0	0	0
CCOCC(=O)Nc1nc2ccc(OCC)cc2s1	-	0	0	0	0	0
COc1ccc2c3c(cccc13)C(=O)N(O)C2=O	0	0	0	0	9.0	0
COc1ccc(NC(=O)c2ccc(-c3ccc([N+](=O)[O-])cc3)o2)cc1	0	0	0	0	0	0
NC(=O)C1CCN(C2=C(NS(=O)(=O)c3ccccc3)C(=O)c3ccccc3C2=O)CC1	0	0	-	0	8.8	0
COC(=O)c1sccc1NC(=O)C1CC(C)=C(C)CC1C(=O)O (stereo unspecified)	0	0	-	0	8.4	0
SMILES	ERp5 inh	IMP-1 inhibitor	PglD inh	PDI inh	VIM-2 inh	PvdQ inh
Cc1ccccc1NC(=S)NCCSc1ccc(Cl)cc1	0	50	0	0	0	0
O=C(O)CN1C(=O)/C(=C\c2cccc(OC(=O)c3ccco3)c2)SC1=S	0	0	0	0	0	0
Cc1c(NC(=S)N/N=C\c2ccccc2O)c(=O)n(-c2ccccc2)n1C	0	0	-	0	7.8	0
COc1ccc(C[C@@H]2CN3C(=NC[C@@H]3Cc3ccc(O)cc3)N2C[C@H](C)NC(=O)CCC2CCCCC2)cc1	-	-	0	40	-	0
CCOC(=O)N1CCN(C2=C(NS(=O)(=O)c3ccccc3)C(=O)c3ccccc3C2=O)CC1	0	0	0	0	9.4	0
Cc1ccc(NC(=O)COc2ccccc2)c(NC(=O)c2ccco2)c1	30	0	0	0	0	0
COc1ccc(CN(C)C[C@@H]2Oc3c(NS(C)(=O)=O)cccc3C(=O)N([C@@H](C)CO)C[C@H]2C)cc1	0	-	0	-	-	-
O=C(COc1ccc(Cl)cc1Cl)NCCCn1ccnc1	-	0	0	0	0	0
Cc1cc(C)nc(N(C#N)Cc2ccc([N+](=O)[O-])cc2)n1	0	0	-	0	0	49
CN1C(=O)c2cc(NC(=O)Nc3ccc(Cl)cc3)ccc2OC[C@@H]2O[C@@H](CC(=O)O)CC[C@H]21	0	-	0	-	-	-
O=C(NCCc1ccncc1)[C@H]1[C@H](CO)[C@H]2Cn3c(ccc(-c4ccccc4)c3=O)[C@@H]1N2	0	-	0	-	-	-
Cc1ccc(S(=O)(=O)N(C)C[C@@H]2OCCCC[C@H](C)Oc3ccc(NC(=O)c4ccccc4)cc3C(=O)N([C@H](C)CO)C[C@@H]2C)cc1	0	-	0	-	-	-
CCCN1CCN(CCCNC(=O)Cn2nc(-c3ccc(Cl)cc3)ccc2=O)CC1	-	0	-	0	0	0
Cc1noc(C)c1NC(=O)N(C)C[C@H]1Oc2ccc(NC(=O)CCN3CCOCC3)cc2CC(=O)N([C@@H](C)CO)C[C@@H]1C	0	-	0	-	-	-
CCn1c(SCC(N)=O)nc2sc3c(c2c1=O)CCCC3	-	0	-	0	0	0
COc1cccc(-c2ccc3c(c2)O[C@H](CN(C)Cc2cncnc2)[C@H](C)CN([C@@H](C)CO)S3(=O)=O)c1	0	-	0	-	-	-
Cn1cnc(S(=O)(=O)N[C@@H]2CC[C@H](CC(=O)Nc3ccc(-c4ccccc4)cc3)O[C@H]2CO)c1	0	-	0	-	-	-
COCC#Cc1cnc2c(c1)C(=O)N([C@@H](C)CO)C[C@H](C)[C@H](CN(C)C(=O)CCN1CCCCC1)O2	0	-	0	-	-	-
CC(C)Cn1cc(C(=O)NCCCN2CCC(C)CC2)c2c3ccccc3n(C)c2c1=O	0	-	0	0	-	0
CN(C)c1nccc(N(Cc2ccccc2)Cc2ccccc2)c1C#N	-	0	-	0	0	0
CC1(C)CC(=O)c2cnc(NCC3CCCO3)nc2C1 (stereo unspecified)	-	6.0	0	0	0	0
O=C(O)c1cc(O)c2c(c1)C(=O)c1cccc(O)c1C2=O	0	4.6	0	0	0	0
CCCC(=O)N1CC2(CN(C(=O)CC3CC3)C2)c2c(n(C)c3cc(OC)ccc23)[C@@H]1CO	0	-	-	-	-	-
C/C=C/c1ccc2c(c1)O[C@@H](CN(C)Cc1ccccn1)[C@H](C)CN([C@@H](C)CO)S2(=O)=O	0	-	0	-	-	-
